Compound activity from PubChem BioAssay.
PLCg1 inh: PLC-gamma1 (human) inhibition, primary screen; purified PLC-gamma1, fluorogenic substrate, fluorescence; inhibition, % at 12.2 µM; 370,000 compounds, 0.84% hits; AID 720700
Tn7 DDE FP: disrupts Tn7 cyclic peptide binding to fibrin D-Dimer-E complex. P02675. FP displacement of FITC-Tn7 peptide from fibrin DD(E); 0% = median of compound wells per plate. inhibition, % at 8.3 µM. 370,000 compounds, 0.13% hits. AID 720508;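 active = inhibition above the mean of compounds falling within the control limits plus 3 SD of them, cut at about 14% in these data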
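Assay system: human fibrin DD(E) protein / Input: 2 µM fibrin DD(E) / Benchmarks: high control of 10 µM Aha-Tn7 peptide / Measured by: fluorescence polarization of the labelled Tn7 tracer / Medium: Tris buffer with calcium and detergent, pH 7.8 / Timing: 10 min compound pre-incubation, 3 h probe incubation at room temperature / Repeats: one replicate per compound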
FID counter: counter-screen for HCV NS3 helicase inhibitors: DNA intercalator displacement | inhibition, % at 7.9 µM | AID 1845 | DNA fluorescent intercalator displacement, fluorescence | 290,000 compounds, 0.17% hits; in the data active = inhibition above about 37%;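 note: higher means more ethidium bromide displaced from hairpin DNA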
PLC-beta3 inh: inhibitors of human phospholipase C beta3 | AID 720704 | inhibition, % at 12.2 µM | 370,000 compounds, 0.18% hits | Q01970 | Purified PLC-beta3, fluorogenic substrate, fluorescence; in the data active = inhibition above about 11%
Tn6 DDE FP: disrupts Tn6 cyclic peptide binding to fibrin D-Dimer-E complex. AID 720509. Fibrin DD(E) TRITC-Tn6 fluorescence polarization displacement. P02675. 370,000 compounds, 0.21% hits. inhibition, % at 8.3 µM;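 active = inhibition above a per-campaign cutoff: mean of compounds within control limits plus 3 SD, cut at about 15% in these data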
PLCg1 ctr: PLC-gamma1 inhibition, counter-screen for PLC-beta3 hits | shares compounds with PLCg1 inh | AID 743258 | inhibition, % at 12.3 µM | purified PLC-gamma1, fluorogenic substrate, fluorescence | 3,300 compounds, 3.1% hits
PLCbeta3 conf: confirmation of human PLC-beta3 inhibitors; 3,300 compounds, 1% hits; shares compounds with PLCg1 inh; inhibition, % at 12.3 µM; purified PLC-beta3, fluorogenic substrate fluorescence; in the data active = inhibition above about 11%
A number is an active result; – = inactive; · = not tested or not shown. An excerpt weighted towards active compounds, which were near 1.4% of everything screened. Cut-off read from the data, not from the text of the source, unless noted: active = inhibition above about 9.5%; inactive = the rest.

SMILES	PLCg1 inh	Tn7 DDE FP	FID counter	PLC-beta3 inh	Tn6 DDE FP	PLCg1 ctr	PLCbeta3 conf
CN(C(=O)CS(=O)(=O)c1cccc(Cl)c1)c1ccccc1	11.4	–	–	–	–	–	–
COc1cccc(-c2cc(NC=O)c3ncc(-c4cccc(C(=O)N(C)C)c4)n3c2)c1	–	–	·	–	–	·	·
CC(C)(C)c1ccccc1OCC(O)CN1CCN(c2ccccn2)CC1 (configuration not stated)	12.4	–	–	–	–	–	–
COc1ccc(/C(O)=C2/C(=O)C(=O)N(CC3CCCO3)C2c2cccc(O)c2)cc1 (configuration not stated)	9.6	–	–	–	–	–	–
COc1ccc(S(=O)(=O)N2CCOCC2)cc1NC(=O)c1cc(C)oc1C	–	–	·	–	–	·	·
CCC(=O)N(Cc1cc(=O)[nH]c2ccccc12)c1ccccc1OC	11.7	–	–	–	–	–	–
CCOC(=O)C1CCN(C(=O)c2c(-c3c(F)cccc3Cl)noc2C)CC1	10	–	–	–	–	–	–
C[C@@]12C(=O)N(c3cccc(F)c3)C(=O)N1[C@@H]1c3ccccc3OC[C@@H]1[C@H]2c1ccccc1	10.0	–	·	–	–	–	–
CC(=O)Nc1ccc(S(=O)(=O)NCC(=O)OCC(=O)N2CCc3ccccc32)cc1	13	–	–	–	–	–	–
CCNC(=S)Nc1nc2c(cc1C(=O)OCC)CCCC2	–	–	–	–	–	·	·
O=C1OC(c2ccccc2)(c2ccccc2)c2ccccc21	–	–	·	–	–	·	·
O=C(NC1CCC1)C1CCC(=O)N(Cc2cccc(F)c2)C1 (configuration not stated)	10	–	–	–	–	–	–
COc1ccc(-c2nc(NC(=O)c3c(C)noc3C)sc2C)cc1	–	–	·	–	–	·	·
CC(C)CNC(=O)C1CCN(Cc2ccc(OCc3ccccc3)cc2)CC1	12	–	–	–	–	–	–
N#C/C(=C\c1ccco1)C(=O)NCC1CCCO1 (configuration not stated)	11.2	–	–	12.8	–	–	–
Cc1ccccc1NS(=O)(=O)c1cc(C(=O)NCc2ccco2)ccc1C	10.0	–	–	–	–	–	–
COc1cc(Cl)c(C)cc1NC(=O)COC(=O)CCc1nc2ccccc2c(=O)[nH]1	–	–	·	–	–	·	·
Cc1ccc(CN2CCc3c(OCc4ccc(F)cc4)cccc3C2=O)cc1	–	–	–	–	–	·	·
CC(=O)N1CCc2ccccc2C1CC(=O)O (configuration not stated)	11	–	–	–	–	–	–
CCn1c2ccccc2c2cc(/C=N/O)ccc21	–	–	–	–	–	·	·
CC1CCN(S(=O)(=O)c2ccc3c(c2)N(CC(=O)NCCCN2C(C)CCCC2C)C(=O)CO3)CC1 (configuration not stated)	10.7	–	–	–	–	–	–
Cc1cccc(NC(=O)c2sc3nc(-c4ccc(F)cc4)cn3c2C)n1	–	–	–	–	–	·	·
COc1ccccc1NS(=O)(=O)c1cc(NC(=O)CNC(=O)c2ccccc2)ccc1C	10.9	–	–	–	–	–	–
Cc1cnc(CNC(=O)c2ccc3sc([C@H]4C[C@H](O)[C@@H](CO)O4)nc3c2)cn1	10	–	·	–	–	–	–
CCN(C(=O)COC(=O)c1ccc(OCc2c(C)noc2C)cc1)c1ccccc1	14	–	–	–	–	–	–
SMILES	PLCg1 inh	Tn7 DDE FP	FID counter	PLC-beta3 inh	Tn6 DDE FP	PLCg1 ctr	PLCbeta3 conf
COC(C/C=C/[C@H](O)[C@H](C)OCc1ccccc1)OC	–	–	·	–	–	·	·
COc1cc(C23CCCN(CCC(C(C)(C)C)C2)C32OCCO2)cc(OC)c1OC (configuration not stated)	11	–	·	–	–	–	–
O=S(=O)(NCc1ccccc1)c1ccccc1Br	–	–	·	–	–	·	·
CCc1ccccc1NC(=O)CC1SCCNC1=O (configuration not stated)	11	–	–	–	–	–	–
O=C(COC(=O)c1ccc(F)cc1)NCC1CCCCC1	–	–	·	–	–	·	·
O=C(OCc1ccccc1)N1CCCC2CC1c1ccccc12 (configuration not stated)	–	–	·	–	–	·	·
Cn1cc(CN2CCN(Cc3ccccc3)CC2)c(-c2cccc(Cl)c2)n1	–	–	–	–	–	·	·
Cc1ccc(-c2nnn(CC(=O)Nc3ccccc3N3CCOCC3)n2)cc1	10.5	–	–	–	–	–	–
CC(=O)Nc1ccc(N2C(=O)CSC2c2c(F)cccc2Cl)cc1 (configuration not stated)	–	–	–	14	–	–	–
COC(=O)c1cc2sccc2n1Cc1nc(-c2cccc(Cl)c2)oc1C	–	–	–	–	–	·	·
CCOC(=O)N1CCN(c2cc(=O)n(Cc3ccc(F)cc3)c(=O)[nH]2)CC1	–	–	–	–	–	·	·
Cc1cc(=O)[nH]c(NC(=O)Cc2ccccc2)n1	–	–	·	–	–	·	·
CCC(C(=O)OCC(=O)C1(O)CCC2C3CCC4=CC(=O)CCC4(C)C3C(O)CC21C)C(C)C (configuration not stated)	–	–	·	–	–	·	·
Cc1ccc(C(=O)NNC(=O)c2ccccc2OCc2c(C)noc2C)cc1	–	–	·	–	–	·	·
O=C(NNC(=O)c1csc(-c2cccnc2)n1)c1ccccc1	9.6	–	–	–	–	–	–
COC(=O)C[C@@H]1CC[C@@H](NC(=O)NC2CCCC2)[C@@H](CO)O1	–	–	·	–	–	·	·
COc1cccc(OCC(=O)Nc2ccncc2)c1	–	–	–	–	–	·	·
Cc1cccc(C)c1OCCN1C(=O)NC(C)(c2ccccc2)C1=O (configuration not stated)	–	–	–	–	–	·	·
Cc1cc(C)c(OCCCCN(C)Cc2ccccc2)c(C)c1	13.4	–	–	–	–	–	–
Nc1ncnc2c1ncn2C1OC(COP(=O)(O)O)C(O)C1O (configuration not stated)	41	–	–	–	–	55	–
CC(NC(=O)c1ccccc1Cl)C(=O)NCc1cccs1 (configuration not stated)	–	–	·	–	–	·	·
COc1ccc(NC(C)=O)c2nc(C)c(C)nc12	–	–	–	–	–	·	·
